Activity calls are given as the source filed them. The calls are words filed in the database; no cut-off is given here.
Columns and labels:
[1] = tested on: TK-10; experiment: Growth inhibition of human TK10 cells; type: functional
Procedure, shortened: (§1)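 Run in the NCI 60-cell-line screen under the standard NCI protocol. Cells were tested at concentrations up to 10^-4 M. Potency was expressed as GI50 (M), taken from the NCI mean-graph data.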

[2] = tested on: Bacillus subtilis; experiment: Antimicrobial activity against Bacillus subtilis at 100 ug/ml; type: functional, organism-based
[3] = tested on: NCI/ADR-RES; experiment: Growth inhibition of human NCI/ADR-RES cells; type: functional
Procedure, shortened: (§2)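 Tested in the NCI 60-cell-line screen using the standard NCI protocol, with concentrations up to 10^-4 M. Growth inhibition is reported as GI50 (M), taken from the NCI mean graphs.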

[4] = tested on: LOX IMVI; experiment: Growth inhibition of human LOXIMVI cells; type: functional; procedure, shortened: as §2
[5] = tested on: Malme-3M; experiment: Growth inhibition of human MALME-3M cells; type: functional; procedure, shortened: as §2
[6] = tested on: UO-31; experiment: Growth inhibition of human UO31 cells; type: functional; procedure, shortened: as §1
[7] = tested on: OVCAR-4; experiment: Growth inhibition of human OVCAR4 cells; type: functional; procedure, shortened: as §2
[8] = tested on: HCC 2998; experiment: Growth inhibition of human HCC2998 cells; type: functional; procedure, shortened: as §2
[9] = tested on: MCF7; experiment: Growth inhibition of human MCF7 cells; type: functional; procedure, shortened: as §2
[10] = tested on: NCI-H226; experiment: Growth inhibition of human NCI-H226 cells; type: functional; procedure, shortened: as §2
[11] = tested on: MOLT-4; experiment: Growth inhibition of human MOLT4 cells; type: functional; procedure, shortened: as §2
[12] = tested on: HL-60(TB); experiment: Growth inhibition of human HL-60(TB) cells; type: functional
Procedure, shortened: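 Run in the NCI 60-cell line panel using the standard NCI protocol. The value is reported as GI50 in molar units, with 10^-4 M the top concentration examined.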

[13] = tested on: SW-620; experiment: Growth inhibition of human SW620 cells; type: functional; procedure, shortened: as §1
[14] = tested on: A549; experiment: Growth inhibition of human A549 cells; type: functional
[15] = tested on: MDA-MB-435; experiment: Growth inhibition of human MDA-MB-435 cells; type: functional; procedure, shortened: as §2
[16] = tested on: OVCAR-3; experiment: Growth inhibition of human OVCAR-3 cells; type: functional; procedure, shortened: as §2
[17] = tested on: NCI-H460; experiment: Growth inhibition of human NCI-H460 cells; type: functional; procedure, shortened: as §2
[18] = tested on: RXF 393; experiment: Growth inhibition of human RXF393 cells; type: functional; procedure, shortened: as §1
[19] = tested on: EKVX; experiment: Growth inhibition of human EKVX cells; type: functional; procedure, shortened: as §2
[20] = tested on: Proteus sp.; experiment: Antimicrobial activity against Proteus sp. at 100 ug/ml; type: functional, organism-based
[21] = Growth inhibition of human RPMI8266 cells; type: functional; procedure, shortened: as §1
[22] = tested on: NCI-H322M; experiment: Growth inhibition of human NCI-H322M cells; type: functional; procedure, shortened: as §2
[23] = tested on: SNB-19; experiment: Growth inhibition of human SNB19 cells; type: functional; procedure, shortened: as §1
[24] = tested on: SK-MEL-5; experiment: Growth inhibition of human SK-MEL-5 cells; type: functional; procedure, shortened: as §1
[25] = tested on: OVCAR-8; experiment: Growth inhibition of human OVCAR8 cells; type: functional; procedure, shortened: as §2
[26] = tested on: SK-MEL-2; experiment: Growth inhibition of human SK-MEL-2 cells; type: functional; procedure, shortened: as §1
[27] = tested on: Salmonella typhimurium; experiment: Antimicrobial activity against Salmonella Typhimurium at 100 ug/ml; type: functional, organism-based; details: Salmonella enterica subsp. enterica serovar Typhimurium
[28] = tested on: PC-3; experiment: Growth inhibition of human PC3 cells; type: functional; procedure, shortened: as §1
[29] = tested on: MDA-MB-231; experiment: Growth inhibition of human MDA-MB-231 cells; type: functional; procedure, shortened: as §2
[30] = tested on: U-251; experiment: Growth inhibition of human U251 cells; type: functional; procedure, shortened: as §1
[31] = tested on: ACHN; experiment: Growth inhibition of human ACHN cells; type: functional; procedure, shortened: as §2
[32] = tested on: Enterococcus faecalis; experiment: Antimicrobial activity against Enterococcus faecalis at 100 ug/ml; type: functional, organism-based
[33] = tested on: SK-OV-3; experiment: Growth inhibition of human SKOV3 cells; type: functional; procedure, shortened: as §1
[34] = tested on: OVCAR-5; experiment: Growth inhibition of human OVCAR5 cells; type: functional; procedure, shortened: as §2
[35] = read-out: pLC50 (the source's name) (converted)

COc1cccc(/C=C/[C@H]2O[C@@H](C)[C@H](O)[C@@H]2O)c1CO [VARITRIOL]
GI50 [1]: > 100 µM | CC50 [1, 35]: > 100 µM | TGI ([1]; read-out: pTGI): > 100 µM | Activity [2]: inactive | GI50 [3]: > 100 µM | CC50 [3, 35]: > 100 µM | TGI ([3]; read-out: pTGI): > 100 µM | GI50 [4]: > 100 µM | CC50 [4, 35]: > 100 µM | TGI ([4]; read-out: pTGI): > 100 µM | GI50 [5]: > 100 µM | CC50 [5, 35]: > 100 µM | TGI ([5]; read-out: pTGI): > 100 µM | GI50 [6]: > 100 µM | CC50 [6, 35]: > 100 µM | TGI ([6]; read-out: pTGI): > 100 µM | GI50 [7]: > 100 µM | CC50 [7, 35]: > 100 µM | TGI ([7]; read-out: pTGI): > 100 µM | GI50 [8]: > 100 µM | CC50 [8, 35]: > 100 µM | TGI ([8]; read-out: pTGI): > 100 µM | GI50 [9]: > 100 µM | CC50 [9, 35]: > 100 µM | TGI ([9]; read-out: pTGI): > 100 µM | GI50 [10]: > 100 µM | CC50 [10, 35]: > 100 µM | TGI ([10]; read-out: pTGI): > 100 µM | GI50 [11]: > 100 µM | CC50 [11, 35]: > 100 µM | TGI ([11]; read-out: pTGI): > 100 µM | GI50 [12]: 25.1 µM | CC50 [12, 35]: > 100 µM | TGI ([12]; read-out: pTGI): > 100 µM | GI50 [13]: > 100 µM | CC50 [13, 35]: > 100 µM | TGI ([13]; read-out: pTGI): > 100 µM | GI50 [14]: > 100 µM | CC50 [14, 35]: > 100 µM | TGI ([14]; read-out: pTGI): > 100 µM | GI50 [15]: > 100 µM | CC50 [15, 35]: > 100 µM | TGI ([15]; read-out: pTGI): > 100 µM | GI50 [16]: > 100 µM | CC50 [16, 35]: > 100 µM | TGI ([16]; read-out: pTGI): > 100 µM | GI50 [17]: > 100 µM | CC50 [17, 35]: > 100 µM | TGI ([17]; read-out: pTGI): > 100 µM | GI50 [18]: 0.162 µM | CC50 [18, 35]: > 100 µM | TGI ([18]; read-out: pTGI (converted)): 0.933 µM | GI50 [19]: > 100 µM | CC50 [19, 35]: > 100 µM | TGI ([19]; read-out: pTGI): > 100 µM | Activity [20]: inactive | GI50 [21]: > 100 µM | CC50 [21, 35]: > 100 µM | TGI ([21]; read-out: pTGI): > 100 µM | GI50 [22]: > 100 µM | CC50 [22, 35]: > 100 µM | TGI ([22]; read-out: pTGI): > 100 µM | GI50 [23]: 91.2 µM | CC50 [23, 35]: > 100 µM | TGI ([23]; read-out: pTGI): > 100 µM | GI50 [24]: > 100 µM | CC50 [24, 35]: > 100 µM | TGI ([24]; read-out: pTGI): > 100 µM | GI50 [25]: > 100 µM | CC50 [25, 35]: > 100 µM | TGI ([25]; read-out: pTGI): > 100 µM | GI50 [26]: > 100 µM | CC50 [26, 35]: > 100 µM | TGI ([26]; read-out: pTGI): > 100 µM | Activity [27]: inactive | GI50 [28]: > 100 µM | CC50 [28, 35]: > 100 µM | TGI ([28]; read-out: pTGI): > 100 µM | GI50 [29]: > 100 µM | CC50 [29, 35]: > 100 µM | TGI ([29]; read-out: pTGI): > 100 µM | GI50 [30]: > 100 µM | CC50 [30, 35]: > 100 µM | TGI ([30]; read-out: pTGI): > 100 µM | GI50 [31]: > 100 µM | CC50 [31, 35]: > 100 µM | TGI ([31]; read-out: pTGI): > 100 µM | Activity [32]: inactive | GI50 [33]: > 100 µM | CC50 [33, 35]: > 100 µM | TGI ([33]; read-out: pTGI): > 100 µM | GI50 [34]: 67.6 µM
